Molecules are shown by their SMILES. Calls of active or inactive are those of the source. The calls are words filed in the database; no cut-off is given here.

Data set [1] concerns Mus musculus. Nature of the data set: Neurotoxicity in F1 albino mouse assessed as minimal motor impairment at 300 mg/kg, ip after 1 hr by rotorod test. It counts as toxicity, organism-based. Also noted: dose 300 mg/kg, route intraperitoneal. The note with it: in vivo. In outline:
(§1)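 Male albino F-1 mice (18–25 g), groups of 1–5 (rotorod 2–8). Compound given ip as a suspension in 0.5% methylcellulose at 30, 100 and 300 mg/kg. Seizures by maximal electroshock or subcutaneous pentylenetetrazole; neurotoxicity by rotorod. Read at 0.5 and 4 h, with some at 0.25, 1 and 2 h. Value is the minimum active dose, with protected (or toxic)/tested animals.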
For orientation: Falling from the rotarod earlier than controls is read as motor impairment.

Data set [2] has as its target T1, Adenosine receptor A3 (Homo sapiens, UniProt P0DMS8).
T1 sequence (P0DMS8 whole entry): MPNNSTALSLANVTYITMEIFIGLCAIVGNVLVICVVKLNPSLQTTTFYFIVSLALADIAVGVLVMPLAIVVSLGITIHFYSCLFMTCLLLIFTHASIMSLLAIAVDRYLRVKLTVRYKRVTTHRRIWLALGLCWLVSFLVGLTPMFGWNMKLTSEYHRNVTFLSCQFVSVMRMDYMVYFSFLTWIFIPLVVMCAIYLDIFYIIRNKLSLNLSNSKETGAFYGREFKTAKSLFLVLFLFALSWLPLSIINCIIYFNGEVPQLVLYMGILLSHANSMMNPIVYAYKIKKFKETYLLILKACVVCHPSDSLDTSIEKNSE
Nature of the data set: Displacement of [3H]PSB-11 from human recombinant adenosine A3 receptor expressed in CHO cells. Type of data set: cell-based. On the technique in general: In a radioligand displacement assay an active substance lowers the binding of a labelled ligand.

For data set [3], the system named is Mus musculus. Put plainly: Anticonvulsant activity in F1 albino mouse assessed as protection against subcutaneous pentylenetetrazole-induced seizures at 300 mg/kg, ip after 1 hr. Also noted: dose 300 mg/kg. Type of data set: functional, organism-based. In outline: as §1
Data set [4] addresses T2, Adenosine receptor A2b (Homo sapiens, UniProt P29275).
T2 sequence (P29275 whole entry): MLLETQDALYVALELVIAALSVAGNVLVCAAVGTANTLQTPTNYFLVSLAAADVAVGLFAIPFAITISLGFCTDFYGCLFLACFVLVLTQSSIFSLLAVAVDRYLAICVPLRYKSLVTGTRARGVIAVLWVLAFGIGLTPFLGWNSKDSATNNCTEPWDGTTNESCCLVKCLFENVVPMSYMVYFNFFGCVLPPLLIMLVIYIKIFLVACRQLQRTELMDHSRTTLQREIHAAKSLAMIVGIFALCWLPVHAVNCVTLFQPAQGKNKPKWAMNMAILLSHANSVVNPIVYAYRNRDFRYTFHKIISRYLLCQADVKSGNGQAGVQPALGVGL
Put plainly: Displacement of [3H]PSB-603 from human recombinant adenosine A2B receptor expressed in CHO cells. It counts as cell-based. Put shortly:
(§2)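 CHO cell membranes expressing the human receptor. Radioligands: A1 [3H]CCPA; A2B [3H]ZM241385 or [3H]PSB-603; A3 [3H]PSB-11. […] Potent compounds run at 6–7 concentrations spanning 3 orders of magnitude; Ki ± SEM.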

Data set [5] relates to CHO. Put plainly: Selectivity ratio of Ki for human recombinant adenosine A2A receptor expressed in CHO cells to Ki for adenosine A2A receptor in rat brain striatal membrane. Type of data set: cell-based. Put shortly:
(§3)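 Ki ratios from radioligand competition binding. Rat A1 used brain cortical membranes and rat A2A used brain striatal membranes. Human A1 and A2A used membranes of CHO cells expressing the receptors. A1 radioligand [³H]CCPA; A2A radioligand [³H]MSX-2. Potent compounds were tested at 6–7 concentrations spanning 3 orders of magnitude.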

Data set [6] is filed under the species Rattus norvegicus. Nature of the data set: Selectivity ratio of Ki for adenosine A1 receptor in rat brain cortical membrane to Ki for adenosine A2A receptor in rat brain striatal membrane. Type of data set: cell membranes. In outline:
as §3

The test system of data set [7] is Mus musculus. Put plainly: Anticonvulsant activity in F1 albino mouse assessed as protection against maximal electroshock-induced seizures at 300 mg/kg, ip after 0.25 hrs. Also noted: dose 300 mg/kg. It counts as functional, organism-based. Put shortly:
as §1

In data set [8] the target is T3, Adenosine receptor A2b (Homo sapiens) (UniProt P29275).
T3 sequence (whole entry): T2 sequence (P29275 whole entry)
Nature of the data set: Displacement of [3H]PSB-603 from human recombinant adenosine A2B receptor expressed in CHO cells at 10 uM. Type of data set: cell-based. Put shortly:
as §2

The test system of data set [9] is Mus musculus. Put plainly: Anticonvulsant activity in F1 albino mouse assessed as protection against subcutaneous pentylenetetrazole-induced seizures at 300 mg/kg, ip after 4 hrs. Also noted: dose 300 mg/kg. It counts as functional, organism-based. Put shortly: as §1
Data set [10] has as its target T4, Adenosine receptor A1 (Homo sapiens, UniProt P30542).
T4 sequence (P30542 whole entry): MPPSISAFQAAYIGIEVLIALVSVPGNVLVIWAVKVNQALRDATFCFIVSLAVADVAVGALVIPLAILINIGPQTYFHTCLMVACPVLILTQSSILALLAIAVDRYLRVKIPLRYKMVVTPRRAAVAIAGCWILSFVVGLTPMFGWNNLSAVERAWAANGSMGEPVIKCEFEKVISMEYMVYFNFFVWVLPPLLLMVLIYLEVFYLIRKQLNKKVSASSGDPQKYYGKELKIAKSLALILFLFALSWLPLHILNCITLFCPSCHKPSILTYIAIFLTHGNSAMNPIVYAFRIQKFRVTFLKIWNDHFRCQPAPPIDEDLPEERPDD
Put plainly: Displacement of [3H]CCPA from human recombinant adenosine A1 receptor expressed in CHO cells. Type of data set: cell-based.

The test system of data set [11] is Mus musculus. Put plainly: Neurotoxicity in F1 albino mouse assessed as minimal motor impairment at 300 mg/kg, ip after 0.25 hrs by rotorod test. It counts as toxicity, organism-based. Also noted: dose 300 mg/kg, route intraperitoneal. Particulars: in vivo. In outline:
as §1

Data set [12] relates to Mus musculus. Put plainly: Neurotoxicity in F1 albino mouse assessed as minimal motor impairment at 300 mg/kg, ip after 4 hrs by rotorod test. It counts as toxicity, organism-based. Also noted: dose 300 mg/kg, route intraperitoneal. Particulars: in vivo. In outline:
as §1

Data set [13] concerns the target T5, Adenosine receptor A2a (Homo sapiens, UniProt P29274). Nature of the data set: Displacement of [3H]MSX-2 from human recombinant adenosine A2A receptor expressed in CHO cells. It counts as cell-based.
Data set [14] relates to Mus musculus. Put plainly: Anticonvulsant activity in F1 albino mouse assessed as protection against maximal electroshock-induced seizures at 300 mg/kg, ip after 4 hrs. It counts as functional, organism-based. Also noted: dose 300 mg/kg. Put shortly: as §1
Background: The maximal electroshock test induces tonic seizures with an electrical stimulus.

Data set [15] has as its system Mus musculus. Nature of the data set: Anticonvulsant activity in F1 albino mouse assessed as protection against maximal electroshock-induced seizures at 300 mg/kg, ip after 1 hr. Type of data set: functional, organism-based. Also noted: dose 300 mg/kg. In outline:
as §1

For data set [16], the system named is Mus musculus. Nature of the data set: Anticonvulsant activity in F1 albino mouse assessed as protection against subcutaneous pentylenetetrazole-induced seizures at 300 mg/kg, ip after 0.25 hrs. It counts as functional, organism-based. Also noted: dose 300 mg/kg. Put shortly:
as §1

Data set [17] concerns the target Adenosine receptor A2a (Rattus norvegicus, UniProt P30543). Put plainly: Displacement of [3H]MSX-2 from adenosine A2A receptor in rat brain striatal membrane. Type of data set: cell membranes.
Data set [18] concerns Mus musculus. Nature of the data set: Anticonvulsant activity in F1 albino mouse assessed as protection against maximal electroshock-induced seizures at 300 mg/kg, ip after 0.5 hrs. It counts as functional, organism-based. Also noted: dose 300 mg/kg. Put shortly: as §1
Data set [19] has as its system Mus musculus. Put plainly: Anticonvulsant activity in F1 albino mouse assessed as protection against subcutaneous pentylenetetrazole-induced seizures at 100 mg/kg, ip after 0.5 hrs. It counts as functional, organism-based. Also noted: dose 100 mg/kg. In outline:
as §1

Data set [20] has as its target T6, Adenosine receptor A1 (Rattus norvegicus, UniProt P25099).
T6 sequence (P25099 whole entry): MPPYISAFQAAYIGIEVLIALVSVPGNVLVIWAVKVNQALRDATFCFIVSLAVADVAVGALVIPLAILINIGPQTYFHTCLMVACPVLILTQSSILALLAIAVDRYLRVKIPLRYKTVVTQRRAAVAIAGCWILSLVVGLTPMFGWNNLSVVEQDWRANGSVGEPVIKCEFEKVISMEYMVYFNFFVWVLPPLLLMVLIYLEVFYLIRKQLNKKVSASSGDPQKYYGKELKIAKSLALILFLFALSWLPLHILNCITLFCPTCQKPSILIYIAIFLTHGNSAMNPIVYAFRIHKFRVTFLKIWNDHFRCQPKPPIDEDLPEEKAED
Put plainly: Displacement of [3H]CCPA from adenosine A1 receptor in rat brain cortical membrane. It counts as cell membranes.

In data set [21] the test system is CHO. Put plainly: Selectivity ratio of Ki for adenosine A1 receptor in rat brain cortical membrane to Ki for human recombinant adenosine A1 receptor expressed in CHO cells. It counts as cell-based. In outline: as §3
Data set [22] has as its target T7, Adenosine receptor A3 (Homo sapiens) (UniProt P0DMS8).
T7 sequence (whole entry): T1 sequence (P0DMS8 whole entry)
Put plainly: Displacement of [3H]PSB-11 from human recombinant adenosine A3 receptor expressed in CHO cells at 10 uM. Type of data set: cell-based. Put shortly:
as §2

Data set [23] deals with Mus musculus. Nature of the data set: Neurotoxicity in F1 albino mouse assessed as minimal motor impairment at 300 mg/kg, ip after 0.5 hrs by rotorod test. It counts as toxicity, organism-based. The note with it: in vivo. Also noted: dose 300 mg/kg, route intraperitoneal. In outline: as §1
The target of data set [24] is T8, Adenosine receptor A1 (Homo sapiens) (UniProt P30542).
T8 sequence (whole entry): T4 sequence (P30542 whole entry)
Put plainly: Displacement of [3H]CCPA from human recombinant adenosine A1 receptor expressed in CHO cells at 10 uM. It counts as cell-based. Put shortly:
as §2

In data set [25] the test system is Mus musculus. Nature of the data set: Anticonvulsant activity in F1 albino mouse assessed as protection against subcutaneous pentylenetetrazole-induced seizures at 300 mg/kg, ip after 0.5 hrs. Also noted: dose 300 mg/kg. Type of data set: functional, organism-based. Put shortly: as §1
The target in data set [26] is Adenosine receptor A2a (Rattus norvegicus) (UniProt P30543). The note with it: Brain, Membrane, 25 uM.
Data set [27] concerns the target T5, Adenosine receptor A2a. The note with it: CHO, 10 uM.
The target of data set [28] is T9, Adenosine receptor A1 (Rattus norvegicus) (UniProt P25099).
T9 sequence (whole entry): T6 sequence (P25099 whole entry)
Put plainly: Displacement of [3H]CCPA from adenosine A1 receptor in rat brain cortical membrane at 25 uM. Type of data set: cell membranes.

Data set [29] concerns the target T3, Adenosine receptor A2b (Homo sapiens). The note with it: CHO, 10 uM.

T5 sequence (P29274 whole entry): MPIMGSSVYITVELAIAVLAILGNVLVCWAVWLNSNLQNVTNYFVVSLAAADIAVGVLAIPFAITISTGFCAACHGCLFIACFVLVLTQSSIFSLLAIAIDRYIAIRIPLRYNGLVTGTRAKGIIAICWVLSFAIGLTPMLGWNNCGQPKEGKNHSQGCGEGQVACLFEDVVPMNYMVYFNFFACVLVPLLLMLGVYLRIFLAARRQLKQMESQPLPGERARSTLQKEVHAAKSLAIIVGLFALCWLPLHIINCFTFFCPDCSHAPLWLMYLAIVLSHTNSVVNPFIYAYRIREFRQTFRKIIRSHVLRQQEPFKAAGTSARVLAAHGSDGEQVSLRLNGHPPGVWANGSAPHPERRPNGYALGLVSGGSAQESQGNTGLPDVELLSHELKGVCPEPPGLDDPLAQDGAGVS
Adenosine receptor A2a (Rattus norvegicus, UniProt P30543), sequence (P30543 whole entry): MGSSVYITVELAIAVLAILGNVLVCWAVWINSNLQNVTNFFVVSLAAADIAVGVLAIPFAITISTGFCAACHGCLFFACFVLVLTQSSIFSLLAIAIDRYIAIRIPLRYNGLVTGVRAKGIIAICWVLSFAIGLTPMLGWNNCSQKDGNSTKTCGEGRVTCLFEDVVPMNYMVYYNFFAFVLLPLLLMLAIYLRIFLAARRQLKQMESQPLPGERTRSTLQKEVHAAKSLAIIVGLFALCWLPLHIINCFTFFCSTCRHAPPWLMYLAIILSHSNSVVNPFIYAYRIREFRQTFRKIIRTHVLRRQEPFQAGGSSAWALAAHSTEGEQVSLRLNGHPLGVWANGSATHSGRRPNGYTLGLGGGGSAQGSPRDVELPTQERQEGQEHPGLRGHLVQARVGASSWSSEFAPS
Adenosine receptor A2a (Rattus norvegicus), sequence (P30543 whole entry): as above

On to `Cn1c(=O)c2c(nc3n2CCCN3CCC2=CCCCC2)n(C)c1=O`, for which the Activity result in data set [1], in data set [11], in [12] and in [23] was “Non-toxic” throughout. The Ki is over 10 µM in data set [2]; over 10 µM in data set [4]; 6.9 µM in data set [10]; 0.933 µM in [13]; 0.5 µM in [17]; 14.7 µM in data set [20]. Also, the result in data set [3], in data set [7], in [9], in data set [14], in [15] and in data set [16] was inactive. The result in data set [18] and in data set [19] was inactive. Also, the Ratio Ki in [5] amounted to 2; in data set [6] it was 44; in data set [21], 2. For the same compound, the inhibition in data set [8] was 6%; in data set [22], 23%.

Turning to `Cn1c(=O)c2c(nc3n2CCCN3C23CC4CC(CC(C4)C2)C3)n(C)c1=O`, the Activity result in data set [1], in data set [11], in [12] and in [23] was “Non-toxic” in each case. In addition, the Ki in data set [2] is 1.29 µM; in [4], over 10 µM; in [10], over 10 µM; in [13], over 10 µM; in data set [17], over 10 µM; in [20], over 10 µM. Further, the result in data set [3], in data set [7], in data set [9], in data set [14], in data set [15] and in data set [25] was inactive. In addition, the outcome in data set [16] and in data set [18] was inactive. Besides, the inhibition in data set [24] amounted to 15%; in data set [8], 0%; in data set [26] it was 13%; in data set [27], 0%; in data set [28], 7%. For the same compound, the Ratio Ki in data set [6] is 1.

`CCn1c(=O)c2c(nc(/C=C/c3ccc(OC)c(OC)c3)n2C)n(CC)c1=O` [ISTRADEFYLLINE]: the figures for the Ki in [2] and in data set [10] were 4.47 µM and 2.07 µM, respectively. In data set [29], this compound had an inhibition of 47%.

The Ki is a dissociation constant, usually derived from enzyme kinetics or from competition with a known ligand. As usually defined, the inhibition is how much of the control response was suppressed.

These data come from ChEMBL document CHEMBL2150901, “Synthesis and biological activity of tricyclic cycloalkylimidazo-, pyrimido- and diazepinopurinediones” (Eur J Med Chem, 2011).
